According to ChEMBL document CHEMBL5247578, “Effective synthesis of benzimidazoles-imidazo[1,2-a]pyrazine conjugates: A comparative study of mono-and bis-benzimidazoles for antitumor activity” (Eur J Med Chem, 2019):

Experiments:
Calf thymus DNA = assay: Binding affinity to calf thymus DNA assessed as binding constant by Benesi-Hildebrand equation based UV-vis spectrophotometric method; assay type: nucleic-acid assay; settings: Bos taurus
HCT-116 = assay: Antiproliferative activity against human HCT-116 cells assessed as cell growth at 0.00000001 M incubated for 48 hrs by SRB assay relative to control; assay type: functional; settings: dose 10 nM, read-out: Activity
In short: (§1)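 NCI-60 five-dose screen (10^-4 to 10^-8 M). Cells grown in RPMI 1640 with 5% FBS and 2 mM L-glutamine, plated at 5,000-40,000 cells/well and preincubated 24 h. Drug given from DMSO stock, then 48 h at 37 °C, 5% CO2. For adherent lines, cells fixed with cold TCA, SRB-stained and read at 515 nm. Percent growth taken against time-zero and untreated control.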

HCT-15 = assay: Antiproliferative activity against human HCT-15 cells assessed as cell growth at 0.00000001 M incubated for 48 hrs by SRB assay relative to control; assay type: functional; settings: dose 10 nM, read-out: Activity; in short: as §1
KM12 = assay: Antiproliferative activity against human KM12 cells assessed as cell growth at 0.00000001 M incubated for 48 hrs by SRB assay relative to control; assay type: functional; settings: dose 10 nM, read-out: Activity
MCF7 = assay: Antiproliferative activity against human MCF7 cells assessed as cell growth inhibition by measuring lethal concentration incubated for 48 hrs by sulforhodamine B assay; assay type: functional; settings: read-out: LC50 (the source's name)
CAKI-1 = assay: Antiproliferative activity against human CAKI-1 cells assessed as cell growth inhibition by measuring lethal concentration incubated for 48 hrs by sulforhodamine B assay; assay type: functional; settings: read-out: LC50 (the source's name)
NCI/ADR-RES = assay: Antiproliferative activity against human NCI/ADR-RES cells assessed as cell growth inhibition by measuring lethal concentration incubated for 48 hrs by sulforhodamine B assay; assay type: functional; settings: read-out: LC50 (the source's name)
OVCAR-3 = assay: Antiproliferative activity against human OVCAR-3 cells assessed as cell growth inhibition by measuring lethal concentration incubated for 48 hrs by sulforhodamine B assay; assay type: functional; settings: read-out: LC50 (the source's name)
UACC-62 = assay: Antiproliferative activity against human UACC-62 cells assessed as cell growth inhibition by measuring lethal concentration incubated for 48 hrs by sulforhodamine B assay; assay type: functional; settings: read-out: LC50 (the source's name)
In short: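 NCI-60 five-dose screen (10^-4 to 10^-8 M, 10-fold dilutions; DMSO stocks). Cells in RPMI 1640 with 5% FBS and 2 mM L-glutamine, preincubated 24 h, then exposed 48 h at 37 °C, 5% CO2. Fixed with cold TCA, stained with 0.4% SRB, absorbance read at 515 nm. Time-zero plates used as reference. LC50 taken from [(Ti-Tz)/Tz]×100 […].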

MDA-MB-435 [1] = assay: Antiproliferative activity against human MDA-MB-435 cells assessed as cell growth inhibition by measuring lethal concentration incubated for 48 hrs by sulforhodamine B assay; assay type: functional; settings: read-out: LC50 (the source's name)
EKVX = assay: Antiproliferative activity against human EKVX cells assessed as cell growth inhibition by measuring lethal concentration incubated for 48 hrs by sulforhodamine B assay; assay type: functional; settings: read-out: LC50 (the source's name)
Hs-578T = assay: Growth inhibition against human Hs-578T cells assessed as total growth inhibitory concentration incubated for 48 hrs by sulforhodamine B assay; assay type: functional
NCI-H23 [2] = assay: Growth inhibition against human NCI-H23 cells assessed as total growth inhibitory concentration incubated for 48 hrs by sulforhodamine B assay; assay type: functional
786-0 [3] = assay: Growth inhibition against human 786-0 cells incubated for 48 hrs by sulforhodamine B assay; assay type: functional
Malme-3M [4] = assay: Growth inhibition against human Malme-3M cells incubated for 48 hrs by sulforhodamine B assay; assay type: functional
SF-268 = assay: Growth inhibition against human SF-268 cells incubated for 48 hrs by sulforhodamine B assay; assay type: functional
NCI-H322M = assay: Growth inhibition against human NCI-H322M cells incubated for 48 hrs by sulforhodamine B assay; assay type: functional
NCI-H226 [5] = assay: Antiproliferative activity against human NCI-H226 cells assessed as cell growth at 0.0000001 M incubated for 48 hrs by SRB assay relative to control; assay type: functional; settings: dose 100 nM, read-out: Activity
HT-29 = assay: Antiproliferative activity against human HT-29 cells assessed as cell growth at 0.0000001 M incubated for 48 hrs by SRB assay relative to control; assay type: functional; settings: dose 100 nM, read-out: Activity; in short: as §1
MDA-MB-435 [6] = assay: Antiproliferative activity against human MDA-MB-435 cells assessed as cell growth at 0.0000001 M incubated for 48 hrs by SRB assay relative to control; assay type: functional; settings: dose 100 nM, read-out: Activity
OVCAR-4 [7] = assay: Antiproliferative activity against human OVCAR-4 cells assessed as cell growth at 0.0000001 M incubated for 48 hrs by SRB assay relative to control; assay type: functional; settings: dose 100 nM, read-out: Activity
786-0 [8] = assay: Antiproliferative activity against human 786-0 cells assessed as cell growth at 0.0000001 M incubated for 48 hrs by SRB assay relative to control; assay type: functional; settings: dose 100 nM, read-out: Activity
In short: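 NCI-60 five-dose screen over 10^-4–10^-8 M (10-fold dilutions). Cells grown in RPMI 1640 with 5% FBS and 2 mM L-glutamine, seeded at 5,000–40,000 cells/well and preincubated 24 h. Drug from DMSO stock, 48 h at 37 °C, 5% CO2. Adherent cells TCA-fixed and stained with 0.4% SRB; A515 read. Percent growth = (Ti−Tz)/(C−Tz)×100, or (Ti−Tz)/Tz×100 when Ti<Tz.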

SN12C = assay: Antiproliferative activity against human SN12C cells assessed as cell growth at 0.0000001 M incubated for 48 hrs by SRB assay relative to control; assay type: functional; settings: dose 100 nM, read-out: Activity
NCI-H460 = assay: Antiproliferative activity against human NCI-H460 cells assessed as cell growth at 0.000001 M incubated for 48 hrs by SRB assay relative to control; assay type: functional; settings: read-out: Activity
SNB-19 = assay: Antiproliferative activity against human SNB-19 cells assessed as cell growth at 0.000001 M incubated for 48 hrs by SRB assay relative to control; assay type: functional; settings: read-out: Activity
Malme-3M [9] = assay: Antiproliferative activity against human Malme-3M cells assessed as cell growth at 0.000001 M incubated for 48 hrs by SRB assay relative to control; assay type: functional; settings: read-out: Activity
SK-MEL-28 = assay: Antiproliferative activity against human SK-MEL-28 cells assessed as cell growth at 0.000001 M incubated for 48 hrs by SRB assay relative to control; assay type: functional; settings: read-out: Activity
OVCAR-4 [10] = assay: Antiproliferative activity against human OVCAR-4 cells assessed as cell growth at 0.000001 M incubated for 48 hrs by SRB assay relative to control; assay type: functional; settings: read-out: Activity
HOP-92 = assay: Antiproliferative activity against human HOP-92 cells assessed as cell growth at 0.00001 M incubated for 48 hrs by SRB assay relative to control; assay type: functional; settings: read-out: Activity; in short: as §1
NCI-H23 [11] = assay: Antiproliferative activity against human NCI-H23 cells assessed as cell growth at 0.00001 M incubated for 48 hrs by SRB assay relative to control; assay type: functional; settings: read-out: Activity
HCC 2998 = assay: Antiproliferative activity against human HCC 2998 cells assessed as cell growth at 0.00001 M incubated for 48 hrs by SRB assay relative to control; assay type: functional; settings: read-out: Activity; in short: as §1
SR = assay: Antiproliferative activity against human SR cells assessed as cell growth at 0.0001 M incubated for 48 hrs by SRB assay relative to control; assay type: functional; settings: read-out: Activity
NCI-H226 [12] = assay: Antiproliferative activity against human NCI-H226 cells assessed as cell growth at 0.0001 M incubated for 48 hrs by SRB assay relative to control; assay type: functional; settings: read-out: Activity

SMILES	Kb (Calf thymus DNA)	growth at 0.01 µM (HCT-116) [%]	growth at 0.01 µM (HCT-15) [%]	growth at 0.01 µM (KM12) [%]	CC50 (MCF7) [µM]	CC50 (CAKI-1) [µM]	CC50 (NCI/ADR-RES) [µM]	CC50 (OVCAR-3) [µM]	CC50 (UACC-62) [µM]	CC50 (MDA-MB-435 [1]) [µM]	CC50 (EKVX) [µM]	TGI (Hs-578T) [µM]	TGI (NCI-H23 [2]) [µM]	GI50 (786-0 [3]) [µM]	GI50 (Malme-3M [4]) [µM]	GI50 (SF-268) [µM]	GI50 (NCI-H322M) [µM]	growth at 0.1 µM (NCI-H226 [5]) [%]	growth at 0.1 µM (HT-29) [%]	growth at 0.1 µM (MDA-MB-435 [6]) [%]	other results
COc1ccc(-c2cn3ccnc3c(-c3ccc4ncn(C5CCCCC5)c4c3)n2)cc1	3.34 10^4/M	95	94	100	> 100	> 100	> 100	> 100	> 100	> 100	> 100	49.3	> 100	0.527	43.1	2.38	> 100	96	92	92	growth at 0.1 µM (OVCAR-4 [7]): 96%; growth at 0.1 µM (786-0 [8]): 93%; growth at 0.1 µM (SN12C): 100%; growth at 1 µM (NCI-H460): 35%; growth at 1 µM (SNB-19): 45%; growth at 1 µM (Malme-3M [9]): 53%; growth at 1 µM (SK-MEL-28): 58%; growth at 1 µM (OVCAR-4 [10]): 84%; growth at 10 µM (HOP-92): 2%; growth at 10 µM (NCI-H23 [11]): 13%; growth at 10 µM (HCC 2998): 9%; growth at 100 µM (SR): 16%; growth at 100 µM (NCI-H226 [12]): 39%
c1ccc(Cn2cnc3ccc(-c4nc(-c5ccc6c(c5)ncn6C5CCCCC5)cn5ccnc45)cc32)cc1	3.18 10^4/M	89	92	100	> 100	> 100	> 100	> 100	> 100	> 100	> 100	> 100	4.49	0.799	2.54	2.48	3.05	103	97	98	growth at 0.1 µM (OVCAR-4 [7]): 98%; growth at 0.1 µM (786-0 [8]): 86%; growth at 0.1 µM (SN12C): 101%; growth at 1 µM (NCI-H460): 96%; growth at 1 µM (SNB-19): 93%; growth at 1 µM (Malme-3M [9]): 91%; growth at 1 µM (SK-MEL-28): 87%; growth at 1 µM (OVCAR-4 [10]): 96%; growth at 10 µM (HOP-92): -90%; growth at 10 µM (NCI-H23 [11]): -46%; growth at 10 µM (HCC 2998): -92%; growth at 100 µM (SR): 6%; growth at 100 µM (NCI-H226 [12]): 36%
